hERG rescue: shields human hERG channel from block by proarrhythmic agents. CHO-hERG, FluxOR thallium flux, dofetilide IC70 present. hit rate 0.51% among 310,000. AID 1511. activation (rescue from dofetilide block), less the hit threshold, % at 10 µM. Q12809;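 active = activation above the mean of controls blocked by dofetilide plus 5 SD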;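 note: thallium influx through hERG after potassium depolarization seen as dye fluorescence rise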
Kir21 block: Kir2.1 (mouse) channel inhibition; P35561; HEK293-Kir2.1, FluxOR thallium flux fluorescence; stronger effect = lower value; B-score at 10 µM; hit rate 0.85% among 310,000;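 active = fluorescence ratio B-score at or below minus 3 SD of library scores, with starting-brightness B-score within 2 SD, cut at about -4.2 in these data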;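 note: channel flux triggered by added potassium and thallium sulfate stimulus; B-score of peak minus minimum fluorescence over baseline after thallium stimulus; more negative B-score means stronger Kir2.1 block with less thallium influx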
Target sequence (P35561 whole entry, looked up): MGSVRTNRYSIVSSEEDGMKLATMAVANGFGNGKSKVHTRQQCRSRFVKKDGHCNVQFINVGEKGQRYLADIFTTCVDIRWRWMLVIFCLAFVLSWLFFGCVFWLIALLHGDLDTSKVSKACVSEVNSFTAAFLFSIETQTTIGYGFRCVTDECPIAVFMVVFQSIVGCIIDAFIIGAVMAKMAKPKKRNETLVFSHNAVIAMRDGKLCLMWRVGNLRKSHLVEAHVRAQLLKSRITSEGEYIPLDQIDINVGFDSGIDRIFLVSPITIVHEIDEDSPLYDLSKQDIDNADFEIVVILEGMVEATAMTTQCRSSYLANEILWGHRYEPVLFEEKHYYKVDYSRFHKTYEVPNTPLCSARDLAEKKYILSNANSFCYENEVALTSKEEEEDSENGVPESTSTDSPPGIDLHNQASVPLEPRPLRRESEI
KCNQ1 pot: potentiates or activates the human KCNQ1 potassium channel; CHO-K1 KCNQ1, thallium flux FluxOR fluorescence; stronger effect = higher value; B-score at 10 µM; hit rate 0.35% among 310,000; AID 2648;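 active = fluorescence ratio B-score, a plate-corrected score, at least three library SD, with initial intensity B-score within 5 SD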
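Material: CHO-K1 cells stably expressing KCNQ1. Medium: assay buffer for compound exposure, DMSO matched across wells. Reagent: K+/Tl+ depolarizing stimulus. Compound dosing: single-concentration screen. Times: 37 °C overnight plating, 90-min dark dye load, 20-min compound pretreatment. Technique: FluxOR Tl+ flux fluorescence.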
KCNK9 inh: inhibitors of human KCNK9 two-pore domain potassium channel; AID 488922; hit rate 1.2% among 310,000; B-score at 10 µM; Q9NPC2; HEK293 KCNK9, FluxOR thallium flux fluorescence; stronger effect = lower value;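 active = ratio B-score over 3 SD below the library mean, with starting fluorescence within 5 SD of its mean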;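 note: negative B-score means less thallium flux so channel inhibition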
KCNQ1 block: human KCNQ1 channel inhibition; P51787; B-score at 10 µM; CHO-K1 KCNQ1, FluxOR thallium flux fluorescence; stronger effect = higher value; hit rate 1.3% among 310,000;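 active = compounds whose thallium flux B-score, printed positive for inhibition, exceeds three library SD while starting fluorescence stays within three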;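 note: channel opened by potassium depolarization with thallium stimulus after 20 min compound exposure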
KCNK3 block: human KCNK3 channel inhibition, primary screen; O14649; CHO-KCNK3 thallium flux, FluxOR fluorescence; stronger effect = lower value; B-score at 10 µM; hit rate 0.84% among 340,000;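 active = B-score under library mean minus 4 SD, starting fluorescence ratio at most library mean plus 5 SD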;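 note: more negative B-score means stronger inhibition of thallium flux through KCNK3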
KCNQ1 inh valid: confirmation of human KCNQ1 potassium channel inhibitors. shares compounds with KCNQ1 block. KCNQ1 cell line, FluxOR thallium flux fluorescence. inhibition, % at 10 µM. hit rate 93% among 1,600. AID 588353;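 active = primary screen active, with duplicate mean exceeding buffer control mean plus 3 SD of buffer wells, cut at about 28% in these data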;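 note: 0% = buffer control ratio and 100% = XE991 inhibitor control ratio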
CHO Tl flux: counter-screen for KCNQ1 inhibitors: effect in parental CHO cells. shares compounds with KCNQ1 block. parental CHO-K1, FluxOR thallium flux fluorescence ratio; stronger effect = lower value; zero means no signal rise above baseline. fluorescence ratio (Tl flux) at 10 µM. hit rate 21% among 1,600. AID 588366;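 active = mean of duplicate thallium-flux fluorescence ratios in parental host cells more than 5 SD below the buffer control mean, cut at about 0.38 in these data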;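 note: ratio is peak minus minimum fluorescence divided by baseline fluorescence; actives read low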
KCNQ1 ephys val: confirmation of human KCNQ1 potassium channel inhibitors by electrophysiology; KCNQ1-CHO cells, automated patch clamp current; hit rate 20% among 490; shares compounds with KCNQ1 block; calls only at 10 µM; AID 624120;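 active = KCNQ1 current drop exceeding 3 SD of negative control wells, seen in both duplicate runs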;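 note: steady state current during a 2 s step from -80 to +40 mV; negative values mean current inhibition and positive values mean potentiation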
KCNQ2 inh: selectivity of KCNQ1 inhibitors: inhibition of rat KCNQ2 channel; hit rate 71% among 1,600; shares compounds with KCNQ1 block; KCNQ2 cells, FluxOR thallium flux fluorescence; inhibition, % at 10 µM;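 active = mean percent inhibition of the KCNQ2 thallium signal more than 5 SD above the buffer-only control wells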;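 note: KCNQ2 expressed in CHO cells; 0% = buffer control wells and 100% = XE-991 inhibitor control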
KCNQ1 KCNE1 spec: KCNQ1 inhibitor that also blocks human KCNQ1/KCNE1 channel; shares compounds with KCNQ1 block; KCNQ1/KCNE1 cells, FluxOR thallium flux fluorescence; inhibition, % at 10 µM; hit rate 77% among 1,600;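 active = mean percent inhibition of duplicate wells above the buffer-only control mean plus 3 SD of those controls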;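 note: 0% = buffer only wells and 100% = XE-991 inhibitor control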
Starred values were filed as active, the others as inactive; i = inactive; · = no result given; + = active, no number. Only some compounds are listed: those with a hit (about 3.7% of all), similar ones and a draw of the others.

SMILES	hERG rescue	Kir21 block	KCNQ1 pot	KCNK9 inh	KCNQ1 block	KCNK3 block	KCNQ1 inh valid	CHO Tl flux	KCNQ2 inh	KCNQ1 KCNE1 spec	others
O=C(COC(=O)c1ccccc1NC(=O)C1CC1)c1ccc2c(c1)OCCO2	-8	0.32	i	i	i	·	·	·	·	·
CC(=O)N/C(=N\c1nc(C)cc(C)n1)Nc1ccccc1Cl	-9	-0.11	i	i	i	i	·	·	·	·
Cc1cc(NCC2CCCCC2)nc2ccccc12	-10	0.81	i	i	7*	i	68*	0.5	i	66%*
O=C(NCCS(=O)(=O)NCc1ccc2c(c1)OCO2)c1ccccc1	-8	-0.16	i	i	i	i	·	·	·	·
O=C(Nc1cccc(Cl)c1)N(CCCN1CCOCC1)Cc1ccccc1F	-13	-0.06	i	i	11*	i	78*	0.51	106%*	71%*
CC(=O)Nc1cccc(Oc2ccc(-c3noc(C)n3)cc2)c1	-6	0.26	i	i	i	i	·	·	·	·
CC(C)(C)c1ccc(OCCC(=O)OCC(=O)N2c3ccccc3NC(=O)C2(C)C)cc1	-32	1.7	i	i	7*	i	120*	0.29*	140%*	56%*
NC(=O)CSc1nc(C23CC4CC(CC(C4)C2)C3)nc2ccccc12	-17	-1.4	i	i	6*	i	91*	0.39	i	94%*	KCNQ1 ephys val=i
Cc1ccc2c(C(=O)N3CCN(c4ccccc4)CC3)cc(-c3cccnc3)nc2c1C	-18	0.34	i	i	8*	i	92*	0.46	i	192%*	KCNQ1 ephys val=i
Cc1cc(OCCn2ccnc2)ccc1C(C)C	-10	-0.05	i	i	6*	i	0	0.51	64%*	42%*
O=C(c1cccc(NS(=O)(=O)c2ccc(F)c(F)c2)c1)N1CCN(C(c2ccccc2)c2ccccc2)CC1	-15	-0.23	i	i	11*	i	131*	0.4	109%*	155%*	KCNQ1 ephys val=i
O=C(CSc1ccccc1)N1CCc2ccccc21	-7	0.62	i	i	i	i	·	·	·	·
CCOC(=O)c1cc(C#N)c(Oc2ccc(F)cc2)nc1-c1ccccc1	-11	-0.01	i	i	9*	i	70*	0.38*	76%*	104%*
N#Cc1ccccc1NC(=O)CN1CCN(c2ccccn2)CC1	-7	0.13	i	i	i	i	·	·	·	·
O=C(O)/C=C(\Oc1ccccc1)C1(O)CCCCC1	-6	-1	i	i	i	i	·	·	·	·
Cc1cc(S(=O)(=O)N2CCN(c3c(C)cccc3C)CC2)ccc1F	-7	2	i	i	8*	i	103*	0.39	81%*	136%*	KCNQ1 ephys val=i
Cc1cccc(/C=N/n2c(C3CCCCC3)n[nH]c2=S)c1	-4	-1.3	i	i	i	i	·	·	·	·
Cc1ccc(-c2cc3ccccc3nc2N2CCCC2)cc1	-8	-2	i	i	12*	i	118*	0.43	87%*	194%*	KCNQ1 ephys val=i
O=C(Nc1ccc(Cl)cc1)Nc1ccc2c(c1)N1CCN=C1S2	-26	-1.8	i	i	12*	i	106*	0.45	65%*	110%*	KCNQ1 ephys val=i
COc1ccc(N=c2cc(-c3ccc(OC)cc3)oc3ccccc23)cc1	-11	-3.8	i	i	12*	i	147*	0.36*	i	+
Nc1nc(NCc2ccco2)nc(N2CCN(Cc3ccccc3)CC2)c1[N+](=O)[O-]	-11	-2.1	i	i	i	i	·	·	·	·
CCNC(=S)Nc1ccc(Oc2ccccc2)cc1	-8	-0.73	i	i	i	i	·	·	·	·
COc1cc(NC(=O)c2ccnnc2)cc(C(=O)Nc2cccc(C(F)(F)F)c2)c1	-16	0.21	i	i	9*	i	92*	0.47	111%*	117%*
COc1ccc(C)cc1NC(=O)C(OC(=O)Cn1cnc2c1c(=O)n(C)c(=O)n2C)c1ccccc1 (stereo not drawn)	-15	1.6	i	i	i	i	·	·	·	·
COc1nccnc1NS(=O)(=O)c1ccc(NCc2cc(Br)ccc2O)cc1	-10	-1.4	i	i	i	i	·	·	·	·
SMILES	hERG rescue	Kir21 block	KCNQ1 pot	KCNK9 inh	KCNQ1 block	KCNK3 block	KCNQ1 inh valid	CHO Tl flux	KCNQ2 inh	KCNQ1 KCNE1 spec	others
CCOc1ccccc1N1CCN(C(=O)NCc2ccc(C)cc2)CC1	-9	-0.76	i	i	i	i	·	·	·	·
O=C(Nc1cccc(Cl)c1)Nc1ccc(Br)cc1F	-13	-0.1	i	i	9*	i	52*	0.55	i	i
Cc1occc1-c1nnc(SCC(=O)NC2CC2)n1C(C)C	-8	0.71	i	i	i	i	·	·	·	·
S=C(NCCSCc1ccc(Cl)cc1Cl)Nc1ccccc1	-10	0.09	i	i	6*	i	48*	0.41	111%*	36%*
COc1ccc(S(=O)(=O)NNC(=O)Nc2ccc(F)cc2F)c(OC)c1	2	0.08	i	i	i	i	·	·	·	·
Clc1ccc(Cl)c2sc(N3CCOCC3)nc12	0	1.4	i	i	8*	i	26*	0.47	i	i
CCOC(=O)c1c(NC(=O)c2ccccc2C)sc2c1CC(C)(C)OC2	-10	0.27	i	i	7*	i	86*	0.44	92%*	150%*
c1ccc(-c2csc3ncnc(N4CCOCC4)c23)cc1	-11	-0.48	i	i	i	i	·	·	·	·
Cc1ccnc(NC(=O)c2ccc3c(c2)C(=O)N(CCC(C)C)C3=O)c1	-8	-1.1	i	i	i	i	·	·	·	·
O=C(N[C@H](Cc1ccc(Cl)cc1)C(=O)O)OCC1c2ccccc2-c2ccccc21	-13	0.39	i	i	i	i	·	·	·	·

Screens from PubChem.
